Calls of active or inactive are those of the source. The rule behind the calls is not given here.
Tests used:
[1] = system: Rattus norvegicus; test: Toxicity in male Wistar rat assessed as […] level at 3 mg/kg, po measured after 28 days (reference value: 243.88 +/- 20.34 U/L); assay type: organism-based; design: dose 3 mg/kg, route oral; conditions: in vivo, 672 h
[2] = system: Rattus norvegicus; test: Toxicity in female Wistar rat assessed as uterus to body weight ratio at 3 mg/kg, po measured after 28 days (reference value: 0.233 +/- 0.041); assay type: organism-based; design: dose 3 mg/kg, route oral; conditions: in vivo, 672 h
[3] = system: Rattus norvegicus; test: Toxicity in male Wistar rat assessed as SGPT level at 3 mg/kg, po measured after 28 days (reference value: 34.24 +/- 2.13 U/L); assay type: organism-based; design: dose 3 mg/kg, route oral; conditions: in vivo, 672 h
[4] = system: Rattus norvegicus; test: Toxicity in female Wistar rat assessed as liver to body weight ratio at 3 mg/kg, po measured after 28 days (reference value: 3.091 +/- 0.087); assay type: organism-based; design: dose 3 mg/kg, route oral; conditions: in vivo, 672 h
[5] = Cmax in fasting Wistar rat at 30 mg/kg, po; assay type: ADME, organism-based; design: dose 30 mg/kg, route oral; conditions: in vivo
How it was run: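 Fasted male Wistar rats received one oral dose of 30 mg/kg. Plasma Cmax, T1/2 and Tmax are reported as mean ± SD of n = 3.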

[6] = system: Rattus norvegicus; test: Toxicity in male Wistar rat assessed as heart to body weight ratio at 30 mg/kg, po measured after 28 days (reference value: 0.383 +/- 0.012); assay type: organism-based; design: dose 30 mg/kg, route oral; conditions: in vivo, 672 h
[7] = organism: Mus musculus; test: Hypolipidemic activity in Swiss albino mouse assessed as reduction in triglyceride level; assay type: functional
[8] = system: Rattus norvegicus; test: Toxicity in female Wistar rat assessed as heart to body weight ratio at 30 mg/kg, po measured after 28 days (reference value: 0.403 +/- 0.010); assay type: organism-based; design: dose 30 mg/kg, route oral; conditions: in vivo, 672 h
[9] = system: Mus musculus; test: Hypolipidemic activity in Swiss albino mouse assessed as reduction in triglyceride level at 0.03 mg/kg, po; assay type: functional; design: scale not given: the % may be the effect or the level left
[10] = system: Mus musculus; test: Reduction in serum triglyceride level in Swiss albino mouse at 10 mg/kg, po administered for 6 days relative to control; assay type: functional; design: scale not given: the % may be the effect or the level left
How it was run: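 Male Swiss albino mice aged 6–8 weeks were given 10 mg/kg/day orally for 6 days. Serum triglyceride was expressed as % change versus vehicle controls, mean of n = 6.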

[11] = target: T1, Peroxisome proliferator-activated receptor delta (Homo sapiens) (UniProt Q03181); test: Transactivation of human PPARdelta expressed in human HepG2 cells co-transfected with PPRE3-TK-Luc by luciferase reporter gene assay; assay type: cell-based
T1 sequence (whole entry): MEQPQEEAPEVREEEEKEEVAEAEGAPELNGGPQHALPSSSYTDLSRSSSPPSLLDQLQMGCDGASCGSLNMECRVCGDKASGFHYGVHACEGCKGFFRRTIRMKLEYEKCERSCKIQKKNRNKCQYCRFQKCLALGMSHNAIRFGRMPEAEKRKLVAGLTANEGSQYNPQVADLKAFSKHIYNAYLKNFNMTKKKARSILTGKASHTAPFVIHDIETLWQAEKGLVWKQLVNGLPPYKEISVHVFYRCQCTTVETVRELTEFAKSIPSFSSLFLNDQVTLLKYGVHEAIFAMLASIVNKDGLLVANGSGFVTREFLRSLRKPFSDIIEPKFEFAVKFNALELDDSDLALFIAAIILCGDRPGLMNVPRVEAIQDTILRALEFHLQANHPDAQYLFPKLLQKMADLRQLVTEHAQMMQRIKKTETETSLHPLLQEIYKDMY
How it was run: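 HepG2 cells transfected with pSG5 vector carrying hPPARα, hPPARγ or hPPARδ cDNA, co-transfected with PPRE3-TK-luc. Firefly luciferase activity measured with a commercial kit. β-galactosidase activity read on an ELISA reader. Controls: WY14643 (α), rosiglitazone (γ), GW501516 (δ).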

[12] = system: Rattus norvegicus; test: Toxicity in male Wistar rat assessed as thymus to body weight ratio at 30 mg/kg, po measured after 28 days (reference value: 0.081 +/- 0.013); assay type: organism-based; design: dose 30 mg/kg, route oral; conditions: in vivo, 672 h
[13] = organism: Mus musculus; test: Hypolipidemic activity in db/db mouse assessed as reduction in triglyceride level; assay type: functional
[14] = system: Rattus norvegicus; test: Toxicity in male Wistar rat assessed as creatinine level at 3 mg/kg, po measured after 28 days (reference value: 0.47 +/- 0.03 mg/dl); assay type: organism-based; design: dose 3 mg/kg, route oral; conditions: in vivo, 672 h
[15] = system: Mus musculus; test: Hypolipidemic activity in Swiss albino mouse assessed as reduction in triglyceride level at 0.3 mg/kg, po; assay type: functional; design: scale not given: the % may be the effect or the level left
[16] = system: Rattus norvegicus; test: Toxicity in male Wistar rat assessed as brain to body weight ratio at 30 mg/kg, po measured after 28 days (reference value: 0.658 +/- 0.015); assay type: organism-based; design: dose 30 mg/kg, route oral; conditions: in vivo, 672 h
[17] = system: Rattus norvegicus; test: Toxicity in female Wistar rat assessed as urea level at 3 mg/kg, po measured after 28 days (reference value: 33.05 +/- 2.02 mg/dl); assay type: organism-based; design: dose 3 mg/kg, route oral; conditions: in vivo, 672 h
[18] = system: Mus musculus; test: Antihyperglycemic activity in db/db mouse assessed as reduction in plasma glucose level at 0.03 mg/kg, po; assay type: functional; design: scale not given: the % may be the effect or the level left
[19] = system: Mus musculus; test: Antihyperglycemic activity in db/db mouse assessed as reduction in plasma glucose level at 0.01 mg/kg, po; assay type: functional; design: scale not given: the % may be the effect or the level left
[20] = organism: Mus musculus; test: Antihyperglycemic activity in db/db mouse assessed as reduction in plasma glucose level; assay type: functional
[21] = system: Rattus norvegicus; test: Toxicity in female Wistar rat assessed as spleen to body weight ratio at 30 mg/kg, po measured after 28 days (reference value: 0.237 +/- 0.012); assay type: organism-based; design: dose 30 mg/kg, route oral; conditions: in vivo, 672 h
[22] = system: Rattus norvegicus; test: Toxicity in female Wistar rat assessed as SGOT level at 3 mg/kg, po measured after 28 days (reference value: 155.70 +/- 6.56 U/L); assay type: organism-based; design: dose 3 mg/kg, route oral; conditions: in vivo, 672 h
[23] = system: Mus musculus; test: Hypolipidemic activity in db/db mouse assessed as reduction in triglyceride level at 3 mg/kg, po; assay type: functional; design: scale not given: the % may be the effect or the level left
[24] = system: Rattus norvegicus; test: Toxicity in female Wistar rat assessed as ALP level at 30 mg/kg, po measured after 28 days (reference value: 172.38 +/- 7.18 U/L); conditions: in vivo, 672 h
[25] = system: Rattus norvegicus; test: Toxicity in female Wistar rat assessed as urea level at 30 mg/kg, po measured after 28 days (reference value: 33.05 +/- 2.02 mg/dl); assay type: organism-based; design: dose 30 mg/kg, route oral; conditions: in vivo, 672 h

Compound: CCO[C@@H](Cc1ccc(OCCc2nc(-c3ccc(C)s3)oc2C)cc1)C(=O)O
- Activity [1]: 470.5 U/L
- Ratio [2]: 0.176
- Activity [3]: 28.54 U/L
- Ratio [4]: 6.221
- Cmax [5]: 91.7 µg/mL
- Ratio [6]: 0.479
- ED50 [7]: 0.01 mg/kg
- Ratio [8]: 0.501
- Activity [9]: 65.6%
- Activity [10]: 88%
- Activity [11]: inactive
- Ratio [12]: 0.075
- ED50 [13]: 0.0188 mg/kg
- Activity [14]: 0.36 mg/dL
- Activity [15]: 80.8%
- Ratio [16]: 0.757
- Activity [17]: 29.19 mg/dL
- Activity [18]: 52.1%
- Activity [19]: 52.7%
- ED50 [20]: 0.166 mg/kg
- Ratio [21]: 0.26
- Activity [22]: 157.09 U/L
- Activity [23]: 55.1%
- Activity [24]: 248.38 U/L
- Activity [25]: 37.39 mg/dL
